Values after ≈ are worked out from the molar mass of the structure shown.
How the values were obtained:
Plasmodium berghei = assay: Antimalarial activity against chloroquine-sensitive Plasmodium berghei ANKA infected in C57BL/6 mouse assessed as supression of parasitemia at 30 mg/kg, po administered for 4 consecutive days starting at 2 hrs post infection by peter's test relative to control; assay type: functional
In short: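 P. berghei ANKA passaged in C57BL/6 donor; test mice infected ip with 200 μL of 1 × 10⁷ parasitized erythrocytes in PBS. Oral dosing 30 mg/kg at 2 h post-infection, then daily D0–D3; PBS-dosed controls. Parasitemia read on D4 from Giemsa-stained, methanol-fixed tail thin films; suppression relative to control.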

Plasmodium falciparum [1] = assay: Increase in free heme levels in chloroquine-sensitive synchronized ring stage of Plasmodium falciparum NF54 after 32 hrs by flow cytometric analysis; assay type: functional
In short: (§1)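 Sorbitol-synchronized (5%) ring-stage cultures exposed to compound at multiples of IC50 for 32 h; trophozoites freed with 0.05% saponin, PBS-washed, counted by hemocytometer and flow cytometry. Hypotonic lysis/sonication, then sequential SDS/pyridine fractionation into hemoglobin, free heme and hemozoin (SDS/NaOH) fractions; each measured by UV-vis as Fe(III) heme-pyridine complex.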

Plasmodium falciparum [2] = assay: Increase in hemoglobin levels in chloroquine-sensitive synchronized ring stage of Plasmodium falciparum NF54 after 32 hrs by flow cytometric analysis; assay type: functional; in short: as §1
Plasmodium falciparum [3] = assay: Decrease in hemozoine formation in chloroquine-sensitive synchronized ring stage of Plasmodium falciparum NF54 after 32 hrs by flow cytometric analysis; assay type: functional; in short: as §1
[4] = Metabolic stability in BALB/c mouse liver microsomes assessed as parent compound remaining at 1 uM after 30 mins in presence of NADPH by LC-MS/MS analysis; assay type: ADME, microsome; settings: read-out: Stability
In short: (§2)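 Compound at 1 μM with 0.35 mg/ml male BALB/c mouse liver microsomes, 1 mM NADPH, 100 mM phosphate pH 7.4, 37 °C, 30 min; triplicate. Stopped by ice-cold acetonitrile with carbamazepine internal standard; parent loss by LC-MS/MS (ESI positive, MRM) as % remaining; scan data screened for putative metabolite fragments.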

Plasmodium falciparum [5] = assay: Resistance index, ratio of IC50 for chloroquine-resistant synchronized trophozoite stage of Plasmodium falciparum Dd2 to IC50 for chloroquine-sensitive synchronized trophozoite stage of Plasmodium falciparum NF54; assay type: functional
Liver [6] = assay: Drug metabolism in BALB/c mouse liver microsomes assessed as oxidation of aldehyde to carboxylic acid at 1 uM in presence of NADPH by mass spectrometric analysis; assay type: ADME, microsome; in short: as §2
Liver [7] = assay: Drug metabolism in BALB/c mouse liver microsomes assessed as N-dealkylation on tertiary amine at 1 uM in presence of NADPH by mass spectrometric analysis; assay type: ADME, microsome; in short: as §2
[8] = Inhibition of beta hematin formation by detergent based assay
In short: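 β-hematin formation from hematin in 1 M acetate buffer pH 4.9 with NP40 detergent, compound serially diluted from 20 mM DMSO stock; ~5 h at 37 °C. Free heme complexed with pyridine/acetone/HEPES pH 7.4 solution, absorbance at 405 nm; IC50 from dose-response curves.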

[9] = Half life in BALB/c mouse liver microsomes at 1 uM in presence of NADPH by LC-MS/MS analysis; assay type: ADME, microsome; in short: as §2
[10] = n-Octanol-buffer distribution coefficient, log D of the compound at pH 7.4 […] by HPLC based shake flask method; assay type: physicochemical
Liver [11] = assay: Drug metabolism in BALB/c mouse liver microsomes assessed as aldehyde reduction at 1 uM in presence of NADPH by mass spectrometric analysis; assay type: ADME, microsome; in short: as §2
Liver [12] = assay: Drug metabolism in BALB/c mouse liver microsomes assessed as N-dealkylation with oxidative deamination at 1 uM in presence of NADPH by mass spectrometric analysis; assay type: ADME, microsome; in short: as §2
[13] = Intrinsic clearance in BALB/c mouse liver microsomes at 1 uM in presence of NADPH by LC-MS/MS analysis; assay type: ADME, microsome; settings: read-out: CLH; in short: as §2
Liver [14] = assay: Drug metabolism in BALB/c mouse liver microsomes assessed as oxidation of quinoline core or pyridyl ring at 1 uM in presence of NADPH by mass spectrometric analysis; assay type: ADME, microsome; in short: as §2
CHO = assay: Cytotoxicity against CHO cells by MTT assay; assay type: cell-based; settings: Cricetulus griseus
In short: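 MTT assay on CHO cells. DMSO stock diluted in complete medium; 10-fold serial dilutions, 6 concentrations from 100 to 0.001 μg/mL; emetine reference; triplicate on each occasion. IC50 from non-linear fit of full dose-response curves.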

[15] = n-Octanol-buffer distribution coefficient, log D of the compound at pH 5 incubated for 4 hrs by UV-vis based shake flask method; assay type: physicochemical
Plasmodium falciparum [16] = assay: Antiplasmodial activity against chloroquine-sensitive synchronized trophozoite stage of Plasmodium falciparum NF54 after 48 hrs by NBT dye based LDH assay; assay type: functional; settings: NF54, 48 h
[17] = Selectivity index, ratio of IC50 for CHO cells to IC50 for chloroquine-sensitive synchronized trophozoite stage of Plasmodium falciparum NF54; assay type: toxicity; settings: hamster; read-out: Ratio IC50
Plasmodium falciparum [18] = assay: Resistance index, ratio of IC50 for chloroquine-resistant synchronized trophozoite stage of Plasmodium falciparum 7G8 to IC50 for chloroquine-sensitive synchronized trophozoite stage of Plasmodium falciparum NF54; assay type: functional
[19] = Kinetic solubility of compound in simulating fasting state biorelevant media at pH 6.5 after 2 hrs by shake flask method; assay type: physicochemical; settings: fasted-state simulating biorelevant medium, read-out: Kinetic_solubility
Plasmodium falciparum [20] = assay: Antiplasmodial activity against chloroquine-resistant synchronized trophozoite stage of Plasmodium falciparum Dd2 after 48 hrs by NBT dye based LDH assay; assay type: functional; settings: Dd2, 48 h
Plasmodium falciparum [21] = assay: Antiplasmodial activity against chloroquine-resistant synchronized trophozoite stage of Plasmodium falciparum 7G8 after 48 hrs by NBT dye based LDH assay; assay type: functional; settings: 7G8, 48 h
[22] = target: Voltage-gated inwardly rectifying potassium channel KCNH2 (Homo sapiens, UniProt Q12809); assay: Inhibition of human ERG expressed in CHO cells by automated patch clamp method; assay type: cell-based
Sequence of Voltage-gated inwardly rectifying potassium channel KCNH2 (Q12809 whole entry): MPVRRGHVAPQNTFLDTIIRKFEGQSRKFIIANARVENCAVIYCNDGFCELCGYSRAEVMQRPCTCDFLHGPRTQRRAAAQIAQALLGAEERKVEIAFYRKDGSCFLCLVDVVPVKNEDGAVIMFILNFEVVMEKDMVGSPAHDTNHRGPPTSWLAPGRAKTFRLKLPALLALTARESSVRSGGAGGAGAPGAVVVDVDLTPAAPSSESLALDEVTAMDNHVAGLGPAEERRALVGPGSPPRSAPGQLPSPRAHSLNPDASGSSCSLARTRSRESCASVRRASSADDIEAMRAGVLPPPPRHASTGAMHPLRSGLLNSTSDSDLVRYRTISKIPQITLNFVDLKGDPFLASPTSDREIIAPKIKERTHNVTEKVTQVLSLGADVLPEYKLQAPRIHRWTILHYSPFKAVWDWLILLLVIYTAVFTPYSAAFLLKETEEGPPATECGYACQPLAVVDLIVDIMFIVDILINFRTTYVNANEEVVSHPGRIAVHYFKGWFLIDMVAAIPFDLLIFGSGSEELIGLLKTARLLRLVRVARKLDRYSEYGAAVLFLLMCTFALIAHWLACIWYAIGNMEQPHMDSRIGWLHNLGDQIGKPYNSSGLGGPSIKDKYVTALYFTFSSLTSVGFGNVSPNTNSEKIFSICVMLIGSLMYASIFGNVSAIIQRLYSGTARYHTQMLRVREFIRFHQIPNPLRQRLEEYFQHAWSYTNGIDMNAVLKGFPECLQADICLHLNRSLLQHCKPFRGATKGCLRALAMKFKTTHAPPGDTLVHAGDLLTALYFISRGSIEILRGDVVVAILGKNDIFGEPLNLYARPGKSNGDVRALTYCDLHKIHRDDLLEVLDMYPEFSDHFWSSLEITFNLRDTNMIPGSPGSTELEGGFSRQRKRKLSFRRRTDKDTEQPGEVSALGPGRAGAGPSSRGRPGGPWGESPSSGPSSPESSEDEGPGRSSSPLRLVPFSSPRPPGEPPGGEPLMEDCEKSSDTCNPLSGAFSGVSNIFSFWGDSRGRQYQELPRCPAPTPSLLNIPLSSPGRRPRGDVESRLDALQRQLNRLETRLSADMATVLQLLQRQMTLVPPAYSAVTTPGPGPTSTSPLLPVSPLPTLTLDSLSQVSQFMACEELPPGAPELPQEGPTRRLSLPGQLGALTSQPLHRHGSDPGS

Row | SMILES | Activity (Plasmodium berghei) | Activity (Plasmodium falciparum [1]) | Activity (Plasmodium falciparum [2]) | Activity (Plasmodium falciparum [3]) | remaining at 0.5 h, 1 µM [4] | Ratio IC50 (Plasmodium falciparum [5]) | Drug metabolism (Liver [6]) | Drug metabolism (Liver [7]) | IC50 [8] | half-life at 1 µM [9] | logD [10] | Drug metabolism (Liver [11]) | Drug metabolism (Liver [12]) | CLint scaled at 1 µM [13] | Drug metabolism (Liver [14]) | IC50 (Plasmodium falciparum [16]) | Ratio IC50 (Plasmodium falciparum [18]) | solubility kinetic at 2 h [19] | IC50 (Plasmodium falciparum [20]) | IC50 (Plasmodium falciparum [21]) | further results
1 | CN(Cc1ccccc1)Cc1cccc(CNc2ccnc3cc(Cl)ccc23)c1 [listing 1 of 2 here] | 99.9% |  |  |  |  |  |  |  |  |  |  |  |  |  |  |  |  |  |  |  | 
2 | CN(Cc1ccccc1)Cc1cccc(CNc2ccnc3cc(Cl)ccc23)c1 [listing 2 of 2 here] |  | Dose-dependent effect | Dose-dependent effect | Dose-dependent effect |  |  |  |  |  |  |  |  |  |  |  |  |  |  |  |  | 
3 | CN(Cc1cccc(CNc2ccnc3cc(Cl)ccc23)c1)Cc1ccccn1 | 97.8% | Dose-dependent effect | Dose-dependent effect | Dose-dependent effect | 2.96% | 4.1 | Metabolite_Detected | Metabolite_Detected | 20800 nM | 5.89 min | 2.47 | Metabolite_Detected | Metabolite_Detected | 1140 mL/min/kg | Metabolite_Detected | 30.1 nM | 2.8 | 59.8 µM (≈ 24.1 µg/mL) | 124 nM | 83.8 nM | IC50 (CHO): 8300 nM; logD at 4 h [15]: 0.82; selectivity ratio [17]: 275
4 | CN(Cc1ccccn1)Cc1ccccc1CNc1ccnc2cc(C#N)ccc12 | 47.1% | Dose-dependent effect | Dose-dependent effect | Dose-dependent effect | 2.08% | 1.3 | Metabolite_Detected | Metabolite_Detected | 16600 nM | 5.35 min | 3.8 | Metabolite_Detected | Metabolite_Detected | 1250 mL/min/kg | Metabolite_Detected | 127 nM | 2.4 | 172 µM (≈ 67.8 µg/mL) | 162 nM | 307 nM | IC50 (CHO): 27600 nM; logD at 4 h [15]: 0.81; selectivity ratio [17]: 218
5 | COC(=O)[C@H]1[C@H]2C[C@@H]3c4[nH]c5cc(OC)ccc5c4CCN3C[C@H]2C[C@@H](OC(=O)c2cc(OC)c(OC)c(OC)c2)[C@@H]1OC [RESERPINE] |  |  |  |  |  |  |  |  |  |  |  |  |  |  |  |  |  | < 5 µM |  |  | 
6 | CCN(CC)CCCC(C)Nc1ccnc2cc(Cl)ccc12 (centres undefined) [CHLOROQUINE PHOSPHATE] |  |  |  |  |  |  |  |  | 26100 nM |  |  |  |  |  |  |  |  |  |  |  | 
7 | CN(Cc1ccccc1)Cc1cccc(CNc2ccnc3cc(Cl)ccc23)c1.Cl | 97.5% |  |  |  | 3.57% | 3.1 | Metabolite_Detected | Metabolite_Detected | 13400 nM | 6.15 min | 3.56 | Metabolite_Detected | Metabolite_Detected | 1110 mL/min/kg | Metabolite_Detected | 14.4 nM | 4.8 | 51.8 µM | 44.5 nM | 69.6 nM | IC50 (CHO): 9500 nM; logD at 4 h [15]: 1.33; selectivity ratio [17]: 660
8 | CN(Cc1ccc(CNc2ccnc3cc(Cl)ccc23)cc1)Cc1ccccn1 | 91.4% | Dose-dependent effect | Dose-dependent effect | Dose-dependent effect | 2.08% | 3.9 | Metabolite_Detected | Metabolite_Detected | 17200 nM | 5.35 min | 2.85 | Metabolite_Detected | Metabolite_Detected | 1250 mL/min/kg | Metabolite_Detected | 38.5 nM | 3 | 197 µM (≈ 79.2 µg/mL) | 151 nM | 114 nM | IC50 (CHO): 15700 nM; logD at 4 h [15]: 0.84; selectivity ratio [17]: 408
9 | Cc1ncc2n1-c1ccc(Cl)cc1C(c1ccccc1F)=NC2 [MIDAZOLAM] |  |  |  |  | 1.33% |  |  |  |  | 4.74 min |  |  |  | 1420 mL/min/kg |  |  |  |  |  |  | 
10 | CN(Cc1ccccn1)Cc1ccccc1CNc1ccnc2cc(Cl)ccc12 | 82.4% | Dose-dependent effect | Dose-dependent effect | Dose-dependent effect | 2.32% | 2.5 | Metabolite_Detected | Metabolite_Detected | 17900 nM | 5.49 min | 3.79 | Metabolite_Detected | Metabolite_Detected | 1220 mL/min/kg | Metabolite_Detected | 54.4 nM | 3.4 | 165 µM (≈ 66.4 µg/mL) | 137 nM | 184 nM | IC50 (CHO): 40200 nM; logD at 4 h [15]: 0.9; selectivity ratio [17]: 740; IC50 [22]: 870 nM
11 | CCN(CC)CCCC(C)Nc1ccnc2cc(Cl)ccc12 (centres undefined) [CHLOROQUINE] | 91.2% |  |  |  |  |  |  |  |  |  |  |  |  |  |  |  |  |  |  |  | 
12 | C[C@H]1[C@H](OC(=O)CCC(=O)O)O[C@@H]2O[C@@]3(C)CC[C@H]4[C@H](C)CC[C@@H]1[C@@]24OO3 [ARTESUNATE] |  |  |  |  |  | 2.6 |  |  |  |  |  |  |  |  |  | 5.6 nM | 1.4 |  | 14.3 nM | 7.7 nM | 
13 | CN(Cc1ccc(CNc2ccnc3cc(C#N)ccc23)cc1)Cc1ccccn1 | 98% | Dose-dependent effect | Dose-dependent effect | Dose-dependent effect | 3.63% | 1.9 | Metabolite_Detected | Metabolite_Detected | 24800 nM | 6.22 min | 2.84 | Metabolite_Detected | Metabolite_Detected | 1100 mL/min/kg | Metabolite_Detected | 76.4 nM | 1.8 | 144 µM (≈ 56.5 µg/mL) | 146 nM | 134 nM | IC50 (CHO): 11200 nM; logD at 4 h [15]: 1; selectivity ratio [17]: 146
14 | CCN(CC)CCCC(C)Nc1ccnc2cc(Cl)ccc12 (centres undefined) |  | Dose-dependent effect | Dose-dependent effect | Dose-dependent effect |  |  |  |  |  |  |  |  |  |  |  |  |  |  |  |  | 

Source: ChEMBL document CHEMBL4024765 (J Med Chem, 2017)
